Assay outcomes as filed in PubChem.
mIAP inh – blocks mouse intestinal alkaline phosphatase. purified mouse IAP, CDP-Star luminescence, 30 min. inhibition, % at 10 µM. 0.2% of 330,000 active;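 active = inhibition of at least 40% at 10 µM in the primary screen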
hIAP block – blocks human intestinal alkaline phosphatase. inhibition, % at 10 µM. P09923. 0.12% of 330,000 active. purified IAP, CDP-Star luminescence, 30 min. AID 2544;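 active = inhibition reaching a set limit with compound at 10 µM in the primary screen, cut at about 35% in these data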
Target sequence (P09923 whole entry, looked up): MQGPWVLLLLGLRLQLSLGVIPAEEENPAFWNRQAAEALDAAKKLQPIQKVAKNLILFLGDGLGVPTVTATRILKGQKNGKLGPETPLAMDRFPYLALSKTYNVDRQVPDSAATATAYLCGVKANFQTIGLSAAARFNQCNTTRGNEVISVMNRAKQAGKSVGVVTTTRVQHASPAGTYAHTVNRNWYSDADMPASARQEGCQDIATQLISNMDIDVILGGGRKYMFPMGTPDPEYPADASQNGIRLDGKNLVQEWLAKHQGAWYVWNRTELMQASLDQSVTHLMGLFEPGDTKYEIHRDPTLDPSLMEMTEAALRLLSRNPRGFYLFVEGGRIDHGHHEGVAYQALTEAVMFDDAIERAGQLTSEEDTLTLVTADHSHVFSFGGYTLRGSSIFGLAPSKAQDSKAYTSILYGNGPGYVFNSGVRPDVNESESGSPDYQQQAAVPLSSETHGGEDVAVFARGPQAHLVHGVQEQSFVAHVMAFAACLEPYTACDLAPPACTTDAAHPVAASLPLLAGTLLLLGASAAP
mIAP act – increases mouse intestinal alkaline phosphatase activity | muIAP, CDP-Star luminescence, 30 min; hits give high values; 1 = vehicle-only enzyme signal, 0 = enzyme-free wells | activation factor at 10 µM | 0.24% of 330,000 active;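 active = activation factor of at least 2 at 20 µM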
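Assay system: mouse IAP enzyme; reagent: chemiluminescent substrate CDP-Star; dosing: test compounds delivered from DMSO solution; schedule: 30 min at room temperature; measured by: luminescence from enzymatic CDP-Star hydrolysis; controls: DMSO-only wells and no-enzyme negative control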
hIAP activ – human IAP activation; AID 2524; P09923; purified human IAP, CDP-Star luminescence, 30 min; hits give high values; 1 = vehicle-only enzyme, 0 = enzyme-free background; activation factor at 10 µM; 0.16% of 330,000 active;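 active = activation factor of the enzyme at least 2-fold when tested at 20 µM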
bIAP inh – intestinal alkaline phosphatase (bovine) inhibition. purified bovine IAP, CDP-star luminescence, 30 min. inhibition, % at 20 µM. 190,000 tested, under 10 active;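 active = over 50% inhibition of intestinal alkaline phosphatase at 20 µM in the single-dose screen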
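test system = bovine IAP enzyme | medium = DEA buffer 100 mM, pH 9.8, with MgCl2 1.0 mM, ZnCl2 0.02 mM | detection = luminescence | dosing = single compound dose of 20 µM, 2% DMSO final | incubation = 30 min reaction at room temperature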
bIAP activator – intestinal alkaline phosphatase (bovine) activation | purified bovine IAP, CDP-star luminescence, 30 min; hits give high values; fold of DMSO-control signal, blank-subtracted | activation factor at 20 µM | 0.17% of 200,000 active | AID 1016;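 active = activation factor of 2 or more at 20 µM, a signal rise over negative controls twice the positive control's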
Large screens that a line does not name were inactive. The list is not random: actives were taken first. Their share in the collection is about 0.72%.

CC1CCN(c2nc3nonc3nc2Nc2ccc(F)cc2)CC1	none
O=C(NCCc1ccccc1)c1cc(-c2ccccc2)c(N2CCOCC2)s1	mIAP act 2.8 (no result: bIAP inh, bIAP activator)
O=C(Cc1ccc(Cl)cc1)Nc1cccc(S(=O)(=O)N2CCCCC2)c1	mIAP act 2.12 (no result: bIAP inh, bIAP activator)
Cc1ccccc1C(=O)NC(CC(C)C)C(=O)OCC(=O)c1c(N)n(C)c(=O)n(C)c1=O (stereo not given)	bIAP activator 2.1
CCOC(=O)c1ccc2c(c1)C1C=CCC1C(C(=O)O)N2 (stereo not given)	mIAP inh 55
COc1ccc(Cl)cc1NC(=S)NCCSc1ccc(C)cc1	mIAP act 2.6
O=C(N/N=C/c1ccc(Cl)cc1)Nc1ccccc1	none
CC(=O)N1CCN(c2ccc(NCc3ccc(-c4cccc(Cl)c4)o3)cc2)CC1	none (no result: bIAP inh, bIAP activator)
O=C(NCc1ccc(F)cc1)C1CCN(S(=O)(=O)c2ccc3c(c2)OCCCO3)CC1	none
Cc1ccc(S(=O)(=O)N(C)C)cc1NC(=S)NC(C)CCCC(C)C (stereo not given)	mIAP act 3.9
CC(Cc1cccs1)NC(=S)Nc1ccc(Cl)c(Cl)c1 (stereo not given)	mIAP act 2
COc1ccc(NC(=O)N(C)C[C@H]2Oc3ccc(NC(=O)NC(C)C)cc3C(=O)N([C@H](C)CO)C[C@@H]2C)cc1	none (no result: bIAP inh, bIAP activator)
CSc1cccc(NC(=O)NCc2cccc(CNC(=O)Nc3cccc(SC)c3)c2)c1	mIAP act 2.09 (no result: bIAP inh, bIAP activator)
CCOc1ccc(S(=O)(=O)NN)cc1	bIAP activator 2
COc1cc(C(=O)NCC2CCCO2)cc(Br)c1OCc1ccccc1 (stereo not given)	none (no result: bIAP inh, bIAP activator)
Cc1cccc(NC(=O)Nc2ccc3c(c2)CCC3)c1	mIAP act 2.9 (no result: bIAP inh, bIAP activator)
Cc1ccc(SCC(=O)OCC(=O)N2CCN(C(=O)c3ccco3)CC2)c(C)c1	none (no result: bIAP inh, bIAP activator)
CCCCSCCCNC(=O)Nc1ccc(C)c(C)c1	mIAP act 2.7
COc1ccc(NC(=O)Nc2ccc3c(c2)C(=O)N([C@H](C)CO)C[C@H](C)[C@@H](CN(C)C(=O)Nc2ccccc2)O3)cc1	mIAP act 2.9 (no result: bIAP inh, bIAP activator)
O=C(CN1C(=O)c2ccccc2S1(=O)=O)c1ccc(F)c(F)c1	none (no result: bIAP inh, bIAP activator)
CCCn1c(C(O)c2ccc3c(c2)OCO3)nc2ccccc21 (stereo not given)	bIAP activator 5.8
O=C(Nc1ccc(Cl)c(Cl)c1)O/N=C/c1ccncc1	mIAP act 2.4
Cc1ccc(C)c(N=Cc2cc3c(cc2[N+](=O)[O-])OCO3)c1	none
CC(C)(C)CC(C)(C)NC(=S)Nc1ccc(S(=O)(=O)N2CCOCC2)cc1	mIAP act 2.2
S=C(NCc1ccccn1)Nc1cccc(Cl)c1	none
CC(C)(C)NC(=O)C(c1ccc(F)cc1)N(CCc1ccccc1)C(=O)c1ccn[nH]1 (stereo not given)	bIAP activator 2
CC(C)c1ccc(S(=O)(=O)Nc2ccc(O)c(Sc3ncn[nH]3)c2)cc1	none (no result: bIAP inh, bIAP activator)
O=C(Nc1ccccc1)Nc1ccc(-n2ccc(C(F)(F)F)n2)cc1	mIAP act 2.4 (no result: bIAP inh, bIAP activator)
CCC(C)(C)NC(=O)C(c1cccc(OC)c1)N(C(=O)c1ccn[nH]1)c1cccc(OC)c1 (stereo not given)	none
C[C@H](CO)N1C[C@H](C)[C@@H](CN(C)C(=O)Nc2ccccc2)Oc2ccc(NC(=O)NC3CCCCC3)cc2C1=O	mIAP act 2.1 (no result: bIAP inh, bIAP activator)
COc1cc(C2c3c(oc4ccc(Cl)cc4c3=O)C(=O)N2Cc2ccco2)cc(OC)c1OC (stereo not given)	bIAP activator 2.6 (no result: mIAP inh, hIAP block, mIAP act, hIAP activ)
CCNC(=O)COC(=O)c1ccc(-c2nc3ccccc3s2)s1	none
COc1ccccc1NC(=S)NCCSc1ccc(Cl)cc1	none
C[C@@H]1CN([C@@H](C)CO)C(=O)c2cc(NC(=O)Nc3ccccc3)ccc2O[C@H]1CN(C)C(=O)Nc1cccc2ccccc12	mIAP act 2.7 (no result: bIAP inh, bIAP activator)
CC1=CC(C)(C)N2C(=O)C3(N=C(N)NC(Nc4ccccc4)=N3)c3cc(C)cc1c32 (stereo not given)	mIAP act 2.2, bIAP activator 2.3
COC1=C/C(=C/c2c(N)n3c(nc2=O)sc2cc(S(C)(=O)=O)ccc23)C=CC1=O	none (no result: bIAP inh, bIAP activator)
Cc1ccc(N(CCC(=O)N2CCOCC2)S(=O)(=O)c2ccccc2)cc1	none (no result: bIAP inh, bIAP activator)
S=C(Nc1ccc(Oc2ccccc2)cc1)NC1CCCCC1	mIAP act 3.5
Cn1cccc1C(=O)C(=O)Nc1ccc(F)c(F)c1	none
Cc1ccc(S(=O)(=O)NCCC(=O)Nc2cc(S(=O)(=O)N(C)C)ccc2C)cc1C	none (no result: bIAP inh, bIAP activator)
